Experimental data taken from ChEMBL document CHEMBL1123363, “(5-Amino-1,3-dimethyl-1H-pyrazol-4-yl)(2-fluorophenyl)methanones . A series of novel potential antipsychotic agents” (J Med Chem, 1986).
Each block holds one molecule with its values, some of them ahead of it.

Experiments:
Adenosine receptor A1 = target: T1, Adenosine receptor A1 (Rattus norvegicus, UniProt P25099); experiment: Binding affinity towards rat brain adenosine A1 receptor using [3H]- CHA
T1 sequence (P25099 whole entry): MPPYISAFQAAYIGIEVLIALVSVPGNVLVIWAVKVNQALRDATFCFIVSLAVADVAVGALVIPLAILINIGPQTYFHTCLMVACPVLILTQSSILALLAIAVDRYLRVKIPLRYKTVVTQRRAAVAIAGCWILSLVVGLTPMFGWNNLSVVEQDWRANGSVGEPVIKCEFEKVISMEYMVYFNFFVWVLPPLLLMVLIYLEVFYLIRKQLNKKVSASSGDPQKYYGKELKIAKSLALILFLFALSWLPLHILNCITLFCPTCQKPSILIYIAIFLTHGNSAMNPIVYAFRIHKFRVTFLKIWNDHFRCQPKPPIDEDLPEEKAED
How it was run: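 Adenosine A1 binding in membranes of rat whole brain minus brain stem and cerebellum (male Long-Evans, 150–250 g), using [3H]-CHA at 1.0 nM final. Theophylline at 1 mM final was the reference. IC50 from four or five concentrations by nonlinear fit.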

[1] = Inhibition of sidman avoidance in rats after peroral administration
[2] = target: Dopamine receptor (Rattus norvegicus) (UniProt P25115+P19020+P30729+P18901+P61169); experiment: Compound was tested for its effect on Dopamine turnover in rat at dose of 10+/-250 mg/kg; type: functional, organism-based; settings: in the assay text read “64+/-250 mg/kg” for “10+/-250 mg/kg”
How it was run: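 Male Long-Evans rats were given vehicle or agent ip 30 min before α-methyl-p-tyrosine (250 mg/kg) and killed 4 h after it. Brain NE and DA were isolated on Sephadex G-10 and measured spectrofluorometrically. Values are percent of vehicle-treated, with at least five determinations per value.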

[3] = target: Beta-2 adrenergic receptor (Rattus norvegicus, UniProt P10608); experiment: Binding affinity against beta-2 adrenergic receptor in rat brain using [3H]DHA; type: tissue-based
Beta-2 adrenergic receptor, sequence (P10608 whole entry): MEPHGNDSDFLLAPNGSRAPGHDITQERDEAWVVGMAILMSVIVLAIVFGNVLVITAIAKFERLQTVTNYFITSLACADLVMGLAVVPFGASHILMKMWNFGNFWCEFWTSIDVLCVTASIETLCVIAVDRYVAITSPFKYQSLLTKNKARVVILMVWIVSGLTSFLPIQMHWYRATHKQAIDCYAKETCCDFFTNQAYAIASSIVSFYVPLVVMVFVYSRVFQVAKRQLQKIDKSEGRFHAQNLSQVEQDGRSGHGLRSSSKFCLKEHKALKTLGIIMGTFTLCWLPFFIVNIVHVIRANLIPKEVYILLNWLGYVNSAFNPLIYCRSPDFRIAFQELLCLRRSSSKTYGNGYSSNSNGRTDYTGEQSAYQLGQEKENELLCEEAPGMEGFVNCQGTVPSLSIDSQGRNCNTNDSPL
How it was run: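 β2 binding on rat cerebellum membranes (male Long–Evans rats, 150–250 g) with [3H]dihydroalprenolol, 0.5 nM final. Nonspecific binding defined with (-)-alprenolol, 1 μM final. IC50 from four or five concentrations by nonlinear curve fit.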

Dopamine receptor = experiment: Binding affinity against dopamine receptor in rat striatal membrane using [3H]haloperidol; type: cell membranes, Striatum
How it was run: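 Nonspecific binding defined with (+)-butaclamol at 0.1 μM final. IC50 fitted by nonlinear curve fit from four or five concentrations in triplicate.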

[4] = target: T2, Adrenergic receptor alpha-1 (Rattus norvegicus, UniProt P15823+P23944+P43140); experiment: Binding affinity against lpha-1 adrenergic receptor using [3H]- WB-4101; type: protein assay
T2 sequence (P15823 whole entry): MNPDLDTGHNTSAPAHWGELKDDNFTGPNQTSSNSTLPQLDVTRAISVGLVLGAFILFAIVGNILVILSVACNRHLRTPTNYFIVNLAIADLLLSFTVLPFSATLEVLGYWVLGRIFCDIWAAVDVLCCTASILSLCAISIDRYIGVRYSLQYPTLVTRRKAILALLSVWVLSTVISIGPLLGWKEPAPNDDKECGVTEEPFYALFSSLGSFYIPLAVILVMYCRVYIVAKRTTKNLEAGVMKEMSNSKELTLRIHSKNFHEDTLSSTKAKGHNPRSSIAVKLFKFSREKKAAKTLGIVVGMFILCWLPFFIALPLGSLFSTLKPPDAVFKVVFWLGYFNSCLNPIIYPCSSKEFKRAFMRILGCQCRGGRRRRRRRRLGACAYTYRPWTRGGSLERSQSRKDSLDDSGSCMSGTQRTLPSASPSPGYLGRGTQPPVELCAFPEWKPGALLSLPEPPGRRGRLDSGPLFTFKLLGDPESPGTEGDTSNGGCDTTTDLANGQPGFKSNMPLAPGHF
T2 sequence (P23944 whole entry): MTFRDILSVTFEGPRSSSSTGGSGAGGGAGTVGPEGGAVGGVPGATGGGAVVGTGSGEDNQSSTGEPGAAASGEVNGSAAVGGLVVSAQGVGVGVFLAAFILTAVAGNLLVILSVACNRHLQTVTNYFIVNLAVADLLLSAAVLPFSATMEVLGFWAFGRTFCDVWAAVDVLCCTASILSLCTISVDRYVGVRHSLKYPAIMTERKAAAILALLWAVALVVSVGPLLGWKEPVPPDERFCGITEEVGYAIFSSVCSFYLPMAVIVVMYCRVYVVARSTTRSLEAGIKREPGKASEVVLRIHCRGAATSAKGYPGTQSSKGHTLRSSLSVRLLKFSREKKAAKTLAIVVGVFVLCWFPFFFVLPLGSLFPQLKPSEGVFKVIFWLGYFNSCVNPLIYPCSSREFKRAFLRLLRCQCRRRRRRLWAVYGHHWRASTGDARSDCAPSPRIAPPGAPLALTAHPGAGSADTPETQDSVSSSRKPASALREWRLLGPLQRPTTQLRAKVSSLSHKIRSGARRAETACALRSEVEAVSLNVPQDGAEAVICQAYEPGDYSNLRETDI
T2 sequence (P43140 whole entry): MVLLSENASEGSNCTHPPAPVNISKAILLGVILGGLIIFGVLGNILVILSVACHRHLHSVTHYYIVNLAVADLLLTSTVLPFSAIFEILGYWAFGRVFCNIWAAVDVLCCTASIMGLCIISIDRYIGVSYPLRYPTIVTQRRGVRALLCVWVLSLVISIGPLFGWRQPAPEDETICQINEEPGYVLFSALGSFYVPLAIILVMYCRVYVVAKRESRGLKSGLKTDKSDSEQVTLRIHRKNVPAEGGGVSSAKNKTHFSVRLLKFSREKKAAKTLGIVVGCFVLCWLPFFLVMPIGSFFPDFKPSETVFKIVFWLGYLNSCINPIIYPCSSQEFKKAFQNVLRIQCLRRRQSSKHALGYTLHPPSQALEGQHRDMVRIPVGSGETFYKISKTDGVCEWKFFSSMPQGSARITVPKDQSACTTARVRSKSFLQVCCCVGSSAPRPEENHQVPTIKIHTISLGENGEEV
How it was run: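 α1-Adrenergic binding in rat frontal cerebral cortex membranes (male Long-Evans, 150–250 g) with [3H]WB4101 at 0.5 nM final. (-)-Norepinephrine at 100 μM final was the reference standard. IC50 from four or five concentrations by nonlinear curve fitting.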

[5] = target: Serotonin 1 (5-HT1) receptor (Rattus norvegicus, UniProt P28564+P30940+P19327+P28565); experiment: Binding affinity against the serotonin-1 receptor using [3H]- 5-HT; type: protein assay
How it was run: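 Serotonin-1 binding in rat cortex membranes (male Long-Evans, 150–250 g) with [3H]-5-HT at 2.0 nM final. (+)-Butaclamol at 1 μM final was the reference. IC50 from four or five concentrations by nonlinear curve fit.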

[6] = target: Muscarinic acetylcholine receptor; experiment: Binding affinity against the Muscarinic acetylcholine receptor using [3H]- QNB; type: protein assay, Rattus norvegicus
How it was run: (§1)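 Muscarinic sites in rat brain stem membranes (male Long-Evans, 150–250 g), labelled with [3H]quinuclidinyl benzilate at 0.03 nM final. Oxotremorine at 100 μM final served as the reference displacer. IC50 from four or five concentrations by nonlinear curve fitting.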

[7] = target: Muscarinic acetylcholine receptor; experiment: Binding affinity against muscarinic receptor in rat brain using [3H]- QNB; type: tissue-based; how it was run: as §1

IC50 (Adenosine receptor A1): > 10 µM
ED50 [1]: 21.3 mg/kg
Control [2]: 45.6%
IC50 [3]: > 10 µM
IC50 (Dopamine receptor): > 10 µM
Compound: Cc1nn(C)c(NC(=O)CNCCCN2CCCCC2C)c1C(=O)c1ccccc1F (centres undefined)

IC50 [4]: > 10 µM
IC50 [5]: > 10 µM
IC50 [6]: > 10 µM
Compound: CCN(CC)CC(=O)Nc1c(C(=O)c2ccccc2F)c(C)nn1C

IC50 [7]: > 10 µM
Compound: Cc1nn(C)c(N)c1C(=O)c1ccccc1F
